Assay results from ChEMBL document CHEMBL2086232, “Exploration of the SAR of anti-invasive chalcones: synthesis and biological evaluation of conformationally restricted analogues” (Bioorg Med Chem, 2012).
The source made the active and inactive calls. No cut-off for these calls is given here.

Experiments:
MCF7/6 [1] = assay: Antiinvasive activity against human MCF7/6 cells assessed as inhibition of cell invasion across chick precultured heart fragments at 1 umol/L after 8 days by chick heart invasion assay; type: functional, cell-based
Outline: (§1)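 Heart fragments from 9-day-old chick embryos were precultured, then confronted with aggregates of invasive human MCF-7/6 mammary carcinoma cells with test compound present. Replicate cultures were graded at each concentration.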

MCF7/6 [2] = assay: Antiinvasive activity against human MCF7/6 cells assessed as inhibition of cell invasion across chick precultured heart fragments at 10 umol/L after 8 days by chick heart invasion assay; type: functional, cell-based; outline: as §1
[3] = Cytotoxicity against human MCF7/6 cells at 10 umol/L after 8 days by histological analysis; type: cell-based; conditions: mcf7/6, 192 h, 10 µM
Outline: (§2)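 Chick heart confronting cultures (9-day-old embryo precultured heart fragments plus MCF-7/6 aggregates, compound present) were examined on 7-µm histological sections. Replicate cultures were graded per concentration.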

[4] = Toxicity against chick precultured heart fragments at 10 umol/L after 8 days by histological analysis; type: tissue-based, Gallus gallus; conditions: chicken, 192 h, 10 µM
MCF7/6 [5] = assay: Antiinvasive activity against human MCF7/6 cells assessed as inhibition of cell invasion across chick precultured heart fragments at 0.1 umol/L after 8 days by chick heart invasion assay; type: functional, cell-based; outline: as §1
[6] = Cytotoxicity against human MCF7/6 cells at 100 umol/L after 8 days by histological analysis; type: cell-based; conditions: mcf7/6, 192 h, 100 µM; outline: as §2
MCF7/6 [7] = assay: Antiinvasive activity against human MCF7/6 cells assessed as inhibition of cell invasion across chick precultured heart fragments at 100 umol/L after 8 days by chick heart invasion assay; type: functional, cell-based; outline: as §1

With `COc1ccc(-c2cc(-c3ccc(Cl)cc3)on2)cc1` the Activity (MCF7/6 [1]) was “inactive” and the Activity (MCF7/6 [2]) was “inactive”.

For `COc1cc(-c2oncc2-c2ccc(F)cc2)cc(OC)c1OC`, the Activity [3] was “Toxic”, the Activity [4] was “Toxic” and the Activity (MCF7/6 [5]) was “inactive”. The Activity [6] was “Toxic”, the Activity (MCF7/6 [1]) was “Active” and the Activity (MCF7/6 [2]) was “Active”.

With `COc1ccc(C2=NOC(c3ccc(Cl)cc3)C2)cc1` (stereo not given) the Activity (MCF7/6 [7]) was “inactive” and the Activity (MCF7/6 [1]) was “inactive”.

In the case of `COc1cc(C(=O)Cc2ccc(F)cc2)cc(OC)c1OC`, the Activity (MCF7/6 [7]) was “Active”, the Activity (MCF7/6 [5]) was “inactive” and the Activity [6] was “Toxic”. The Activity (MCF7/6 [1]) was “inactive” and the Activity (MCF7/6 [2]) was “inactive”.

In the case of `COc1cc(-c2cc(-c3ccc(F)cc3)on2)cc(OC)c1OC`, the Activity (MCF7/6 [7]) was “Active”, the Activity (MCF7/6 [5]) was “inactive” and the Activity [6] was “Toxic”. The Activity (MCF7/6 [1]) was “inactive” and the Activity (MCF7/6 [2]) was “Active”.
